Screens: PubChem, Columbia University Molecular Screening Center
INS promoter act = activators of insulin promoter-driven GFP, primary screen, imaging, TRM-6 cells, eGFP reporter, cell count | plate-scaled: unstimulated 0, stimulated control 100 | activation, % at 2 µM | 130,000 tested, 0.81% active;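 active = activation at 2 µM above a set limit, confirmed on inspection of the cell images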;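 note: share of cells whose green reporter signal exceeds an intensity cutoff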
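Material: Human fetal islet-derived TRM-6 cells with tamoxifen-inducible insulin promoter–eGFP reporter | Medium: Low-glucose (5.5 mM) medium with tamoxifen | Probe or stimulus: Tamoxifen inducer, 0.75 µM, in seeding medium | Schedule: Tamoxifen pre-incubation 15 h overnight, then compound exposure 48 h at 37 °C | Detection: High-content imaging of fixed cells with Hoechst nuclear stain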
* marks the source's active call; other numbers are inactive results; [ ] = dose if it differs, or a comment. The sample as a whole holds a higher share of hits than the screen did.

SMILES | INS promoter act
CCOC(=O)c1c(NC(=O)Cc2cccs2)sc(C(=O)NC2CCCCC2)c1C | 153*
COc1ccc(NC(=O)Cn2nnc(C(N)=O)c2N)c(OC)c1 | -8
CN(C)S(=O)(=O)c1ccc(Oc2ccccc2)cc1 | 475*
Cc1ccc(-c2nc(N/N=C/c3cccc([N+](=O)[O-])c3)c3ccccc3n2)cc1 | 2
CCOC(=O)C1CCCN(C(=O)c2cc(-c3ccccc3)on2)C1 (centres undefined) | 32
CC1CC/C(=N/Nc2ccccc2)C(=O)N1 (centres undefined) | -9
CC1CCCCN1C(=O)c1ccc(COc2ccc([N+](=O)[O-])cc2)o1 (centres undefined) | 380*
CC(/C=C/c1ccccc1)=N\NC(=O)c1ccc(Br)cc1 | 389*
N#CC(Sc1ccccn1)c1ccc(Cl)cc1 (centres undefined) | -6
O=C(CCCn1c(=S)[nH]c2cc3c(cc2c1=O)OCO3)NC1CC1 | 4
Cc1ccc(CNC(=O)Cn2nnc3ccccc3c2=O)cc1 | -8
COc1cc(C(=O)N[C@H](C(=O)NC(C)C23CC4CC(CC(C4)C2)C3)C(C)C)cc(OC)c1OC (some centres undefined) | -3
COCCNC(=O)C(=O)NCCN1CCOCC1 | 494*
S=C(NCc1ccco1)N1CCN(Cc2ccc(Cl)cc2Cl)CC1 | -4
O=C(NCc1ccc2c(c1)OCO2)c1ccc(=O)[nH]c1 | -6
NC(=O)[C@@H]1CCCCNc2c(I)cc([N+](=O)[O-])cc2C(=O)N[C@@H](CCC(=O)O)C(=O)N[C@@H](CO)C(=O)N1 | -60
O=C1/C(=C/c2ccco2)CCc2ccccc21 | 0
CC(C)CN1C(=O)/C(=C(/C#N)C(=O)NC2CCCCC2)c2ccccc21 | 8
C=CCn1c(SCC(=O)N2N=C(c3ccco3)CC2c2ccco2)nnc1-c1ccncc1 (centres undefined) | 3
CCOC(=O)N1CCN(CCC(=O)Nc2ccc(OC(F)(F)F)cc2)CC1 | -9
COc1ccc(OC)c(NC(=O)N2CCCC(C(=O)c3ccccc3OC)C2)c1 (centres undefined) | -7
Cc1nccn1CC(O)Cn1c2ccccc2c2ccccc21 (centres undefined) | 9
CCN(CC)S(=O)(=O)c1ccc(Cl)c(C(=O)OC)c1 | 3
O=C(/C=C/c1ccccc1)NCCCNC(=O)/C=C/c1ccccc1 | 0
COc1ccc(COn2c(=O)c(C)[n+]([O-])c3ccccc32)cc1OC | 86*
SMILES | INS promoter act
COc1ccc(-c2[nH]ncc2C=O)cc1 | -60
CCOC(=O)c1ccc(NC(=O)Cn2ncc(Cl)c(Cl)c2=O)cc1 | 170
N#Cc1cccc(NC(=O)CSc2ccc3c4c(cccc24)C(=O)c2ccccc2-3)c1 | 233*
COc1ccc(CC(=O)Nc2cccc(-c3ccc4nnc(C)n4n3)c2)cc1 | 0
O=S(=O)(c1cccc(S(=O)(=O)N2CCC(N3CCCCC3)CC2)c1)N1CCOCC1 | 631*
OC(CN1CCN(c2ccccc2)CC1)Cn1c2ccccc2c2ccccc21 (centres undefined) | -8
COc1ccc(CCNC(=O)CC2SC(=NCCC(C)C)NC2=O)cc1OC (centres undefined) | 6
CCC1(C)CC(c2nc(-c3ccc(OC)cc3)cs2)CCS1 (centres undefined) | 0
CCOC(=O)Nc1ccc(OC)cc1S(=O)(=O)N1CCCCC1 | 6
O=c1cc(CS(=O)(=O)c2ccccc2)nc(-c2ccncc2)[nH]1 | 331*
O=C(CCCSc1nc2ccccc2[nH]1)N1CCN(c2ccc([N+](=O)[O-])cc2)CC1 | 5
Cc1cc(C)cc(OCC(=O)Nc2nonc2NC(=O)COc2cc(C)cc(C)c2)c1 | -6
CC(C)COC(=O)Nc1nnc(SCCOc2ccccc2)s1 | -7
COC(=O)C1=C(C)NC(=O)NC1c1ccc(-c2ccc(F)cc2)o1 (centres undefined) | -6
O=C1c2ccccc2-c2onc3ccc(Oc4ccccc4)c1c23 | 400*
Cc1ccc(N2C(=O)C3C(c4ccccc4)N4CCCN4C3(C)C2=O)cc1 (centres undefined) | 0
O=C(c1cnn2c(C(F)F)cc(-c3ccccc3)nc12)N1CCN2CCCC2C1 (centres undefined) | 104
COc1ccc(-c2nc(C)c(C(C)=O)n2O)cc1[N+](=O)[O-] | 0
CCn1c(SCC(=O)N2CCN(c3ccccc3)CC2)nnc1-c1ccncc1 | 6
CC(=O)N1CCc2cc(S(=O)(=O)NCCC(=O)NC3CCCc4ccccc43)ccc21 (centres undefined) | 244
CCC(CO)n1c(=S)[nH]c2cc(OC)c(OC)cc2c1=O (centres undefined) | -7
Cc1ccc(-n2nc3c(N4CCN(c5ccccc5)CC4)nnc(C)c3c2C)cc1 | -81
Cc1cc(NC(=O)CCCC(=O)NCc2cccs2)no1 | 6
O=C(CN1C(=O)NC2(CCCCC2)C1=O)Nc1ccccc1Cl | 0
NC(=O)C1CCN(C(=O)/C=C/c2ccco2)CC1 | 0
SMILES | INS promoter act
CCc1nnc(NS(=O)(=O)c2ccc(NC(=O)/C=C/c3ccc(F)cc3)cc2)s1 | 275*
Cc1ccc(-c2nc3c(c(=O)c4ccccc4n3C)c(=O)n2-c2ccccc2)cc1 | 10
CCOC(=O)c1nsnc1NCCSC(=N)N | 8
Clc1ccccc1-c1nnc(-c2cccs2)o1 | 0
O=C(Cn1c(C(F)(F)F)nc2ccccc21)c1ccc(F)cc1 | 84*
CC1=NN(c2ccccc2)C(=O)/C1=C/C=C/c1ccc(N(C)C)cc1 | 0
CCOC(=O)c1oc2ccc(CNC(C)(C)C)c(Cl)c2c1C | 431*
Cc1cccc(N2C(S)=C(C#N)C(=O)NC23CCCCC3)c1 | 0
CCOCc1nnc(NC(=O)c2ccco2)s1 | 144
CCn1c(C)nc2cc(C(=O)NNC(=S)NC(=O)c3ccccc3)ccc21 | 7
CC(=O)N/C(=C\c1ccc(F)cc1)C(=O)N(C)C | -6
O=C1CCN(S(=O)(=O)c2ccc(Br)cc2)CCN1 | -4
O=C(c1ccc(Cl)c(S(=O)(=O)N2CCCCCC2)c1)N1CCN(c2ccccc2O)CC1 | 0
Cc1cc(C)n(-c2nc(Nc3ccccc3)nc(-n3nc(C)cc3C)n2)n1 | -6
O=C(CSc1nnc(-c2ccco2)n1CC1CCCO1)NC1CCCC1 (centres undefined) | -7
Cc1ccccc1OCC(=O)OCC(=O)NCc1cccs1 | -8
Nn1c(SCC(=O)N2CCOCC2)nnc1-c1ccccc1Cl | 111*
CCOc1ccc(C(=O)NCC(c2cccs2)N(C)C)cc1 (centres undefined) | 6
Nc1ccc(C(=O)OCc2csc(-c3ccccc3)n2)cc1[N+](=O)[O-] | 3
CCOc1ccc(C(=O)OCCN(CC)CC)cc1 | -80
COc1cc(OC)cc(C(=O)N[C@H](C(=O)OCC(=O)Nc2ccc(C)cc2C)C(C)C)c1 | 8
O=C(CCCCCCCC(=O)NCC1CCCO1)NCC1CCCO1 (centres undefined) | -3
O=C(CCNC(=O)c1ccco1)Nc1ccc(N2CCOCC2)cc1 | -7
O=C(c1ccc(S(=O)(=O)Cc2ccccc2F)c([N+](=O)[O-])c1)N1CCCC1 | 0
CCOc1cccc(CNc2ccc(O)cc2)c1OCc1ccc(Cl)cc1Cl | 91*
Cc1ccc2c(c1)cc1c(=O)[nH]ncn12 | 7
CCn1c(SCc2ccc(OC)cc2)nnc1-c1ccncc1 | 123
COCCNC(=O)C(c1cccnc1)N(Cc1ccc(C)cc1)C(=O)Cn1nnc2ccccc21 (centres undefined) | 4
